Our source for the IC50 and TI values is ChEMBL document CHEMBL1134105, “Enantioselective synthesis and complement inhibitory assay of A/B-ring partial analogues of oleanolic acid” (Bioorg Med Chem Lett, 2001).

The test system of test [1] is SK-MEL. The experiment in a line: Cytotoxicity against human malignant melanoma cell line SK-MEL. Format: functional, cell-based. A digest of the protocol: (§1)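 SK-MEL human malignant melanoma cells, 25,000 per well, were exposed to compound solutions for 72 h. Viable cells were counted by neutral red uptake: cells were washed with saline, incubated 1.5 h in 0.17% neutral red in serum-free RPMI, then washed again to remove extracellular dye.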

Test [2] is filed under the species Homo sapiens. The experiment in a line: In vitro concentration required to inhibit classical pathway complement induced hemolysis in human; NA= not active. It is filed as functional. A digest of the protocol: (§2)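 Classical pathway complement inhibition was tested in vitro; IC50 values are means of three experiments with standard deviation.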
Test [3] can be described thus: In vitro therapeutic index (IC50 cytotoxicity/ IC50 complement inhibition) was determined; ND=not active. It is filed as functional.
Test [4] can be described thus: In vitro therapeutic index (IC50 cytotoxicity/ IC50 complement inhibition) was determined. It is filed as functional.
The species named for test [5] is Homo sapiens. The experiment in a line: In vitro concentration required to inhibit classical pathway complement induced hemolysis in human. It is filed as functional. The method in brief: as §2
The subject of test [6] is SK-MEL. The experiment in a line: Cytotoxicity against human malignant melanoma cell line SK-MEL; NA= not active. Format: functional, cell-based. The method in brief: as §1

Active and inactive are the calls of the source. The calls are words filed in the database; no cut-off is given here.

Regarding `COc1ccc(CO[C@H]2CC[C@]3(C)C[C@H](Cc4ccccc4C(=O)O)CCC3C2(C)C)cc1` (stereo partly specified), the IC50 – broadly, the concentration that gives 50% inhibition – was 166 µM in test [1] and “Not Active” in test [2].
Take `COc1ccc(CO[C@H]2CC[C@]3(C)CC(Cc4ccc(C(=O)O)cc4)CCC3C2(C)C)cc1` (single isomer, unassigned): the IC50 in test [1] is 200 µM; in test [2], “Not Active”. In addition, the TI entry in test [3] is “inactive”.
Regarding `CC1(C)C2CCC(Cc3ccc(C(=O)O)cc3)C[C@@]2(C)CC[C@@H]1O` (single isomer, unassigned), the IC50 is 378 µM in test [1] and 610 µM in test [5]. Also, in test [4], the TI was determined as 0.6.
In the case of `CC1(C)C2CC[C@@H](Cc3ccccc3C(=O)O)C[C@@]2(C)CC[C@@H]1O` (stereo partly specified), the figures for the IC50 in test [1] and in test [5] were 484 µM and 616 µM, respectively. In test [4], this molecule displayed a TI of 0.8.
As to `CC1(C)C2CCC[C@H](/C=C/c3ccccc3C#N)[C@@]2(C)CC[C@@H]1O` (stereo partly specified), the results for the IC50 in test [1] and in test [2] were 155 µM and “Not Active”, respectively.
Consider `CC1(C)C2CCC[C@H](/C=C/c3ccccc3C(=O)O)[C@@]2(C)CC[C@@H]1O` (stereo partly specified), for which the IC50 in test [1] was found to be 380 µM; in test [5], 633 µM. Also, in test [4], the TI is on record as 0.6.
Take `CC1(C)C2CCC(Cc3cccc(C(=O)O)c3)C[C@@]2(C)CC[C@@H]1O` (single isomer, unassigned): the IC50 in test [1] is 333 µM; in test [5], 601 µM. Further, the TI in test [4] turned out to be 0.6.
On the same counts, the results for `CC1(C)C2CCC[C@H](/C=C/c3ccc(C(=O)O)cc3)[C@@]2(C)CC[C@@H]1O` (stereo partly specified) are 380 µM, 623 µM and 0.6.
With `CC1(C)C2CCC[C@H](/C=C/c3cccc(C(=O)O)c3)[C@@]2(C)CC[C@@H]1O` (stereo partly specified), the results for the IC50 in test [1] and in test [5] were 269 µM and 550 µM, respectively. This molecule returned a TI in test [4] of 0.5.
On the same counts, the results for `COc1ccc(CO[C@H]2CC[C@]3(C)CC(Cc4cccc(C(=O)O)c4)CCC3C2(C)C)cc1` (single isomer, unassigned) are 180 µM, 488 µM and 0.4.
On to `COC(=O)c1ccc(/C=C/[C@H]2CCCC3C(C)(C)[C@@H](O)CC[C@@]32C)cc1` (stereo partly specified), for which the IC50 result in test [2] and in test [6] was “Not Active” in each case.
Take `CC1(C)CC[C@]2(C(=O)O)CC[C@]3(C)C(=CC[C@@H]4[C@@]5(C)CC[C@H](O)C(C)(C)[C@@H]5CC[C@]43C)[C@@H]2C1` [OLEANOLIC_ACID]: the TI in test [4] stood at 1.55.
